Data set [1] deals with Pseudomonas aeruginosa. The data set can be described thus: Antibacterial activity against Pseudomonas aeruginosa isolate 1091-05. Type of data set: functional.
Data set [2] deals with Klebsiella pneumoniae. The data set can be described thus: Antibacterial activity against Klebsiella pneumoniae 1000-02. Type of data set: functional.
The test system of a further data set is Acinetobacter baumannii. The data set can be described thus: Antibacterial activity against Acinetobacter baumannii AB-3167. Type of data set: functional.
Data set [3] relates to Pseudomonas aeruginosa. Description: Antibacterial activity against Pseudomonas aeruginosa. Type of data set: functional.
Data set [4] concerns Pseudomonas aeruginosa. Description: Antibacterial activity against imipenem-sensitive Pseudomonas aeruginosa isolate 1091-05 infected in sc dosed neutropenic-C3H/HeN mouse assessed as mouse survival administered 4 hrs post infection followed by BID dosing for two days measured on day 10. Type of data set: functional. As to conditions: isolate 1091-05, sc, read-out: PD50.
The next data set has as its system Serratia marcescens. The data set can be described thus: Antimicrobial activity against Serratia marcescens. Type of data set: functional.
In data set [5] the test system is Pseudomonas aeruginosa. Description: Antibacterial activity against imipenem-sensitive Pseudomonas aeruginosa isolate 1091-05 infected in ip dosed SF-1 mouse assessed as survival of animal administered 0.5 and 4 hrs post infected measured on day 4. As to conditions: isolate 1091-05, ip, read-out: PD50. Type of data set: functional.
Data set [6] is described as follows: Chemical stability of the compound in phosphate buffer at pH 8 assessed as drug degradation at 1 uM after 100 hrs by HPLC analysis. Particulars: read-out: Drug degradation. Type of data set: physicochemical. A digest of the protocol:
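Hydrolytic β-lactam ring-opening was followed in aqueous buffer at pH 8.0 and 37 °C over a 100 h incubation. The read-out was percent degradation.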

Another data set relates to Citrobacter freundii. Description: Antimicrobial activity against Citrobacter freundii. Type of data set: functional.
The subject of a further data set is Klebsiella aerogenes. The data set can be described thus: Antimicrobial activity against Enterobacter aerogenes. Type of data set: functional.
The test system of data set [7] is Escherichia coli. Description: Antimicrobial activity against extended spectrum beta-lactamase-producing Escherichia coli. Type of data set: functional.
Data set [8] has as its system Klebsiella pneumoniae. The data set can be described thus: Antimicrobial activity against carbapenemase-producing Klebsiella pneumoniae. Type of data set: functional.
Data set [9] concerns Stenotrophomonas maltophilia. Description: Antimicrobial activity against Stenotrophomonas maltophilia. Type of data set: functional.
The subject of a further data set is Acinetobacter sp. The data set can be described thus: Antimicrobial activity against Acinetobacter sp. Type of data set: functional.
Data set [10] concerns Pseudomonas aeruginosa. Description: Antibacterial activity against Pseudomonas aeruginosa cystic fibrosis isolate. Type of data set: functional.
Data set [11] has as its system Escherichia coli. Description: Antimicrobial activity against CTX-M-positive extended spectrum beta-lactamase-producing Escherichia coli. Type of data set: functional.
The subject of data set [12] is Escherichia coli. Description: Antimicrobial activity against Escherichia coli clinical isolate. Type of data set: functional.
In data set [13] the test system is Klebsiella pneumoniae. Description: Antimicrobial activity against extended spectrum beta-lactamase-producing Klebsiella pneumoniae. Type of data set: functional.
The subject of data set [14] is Klebsiella pneumoniae. The data set can be described thus: Antimicrobial activity against Klebsiella pneumoniae clinical isolate. Type of data set: functional.
Data set [15] concerns Pseudomonas aeruginosa. The data set can be described thus: Antibacterial activity against metallo-beta-lactamase producing Pseudomonas aeruginosa. Type of data set: functional.
Data set [16] concerns Pseudomonas aeruginosa. The data set can be described thus: Antibacterial activity against Pseudomonas aeruginosa clinical isolate. Type of data set: functional.
A short description of data set [17]: Plasma protein binding in human. Type of data set: ADME, cell-free. As to conditions: read-out: PPB (converted).

Converted amounts (≈) assume the structure as drawn. Where only a bound is given, the exact number is not on record here.

Turning to `CC(C)(O/N=C(\C(=O)N[C@H]1CN(C(=O)[N-]S(=O)(=O)n2nc(-c3cc(=O)c(O)c[nH]3)n(CC(N)=O)c2=O)C1=O)c1csc(N)n1)C(=O)[O-].[Na+].[Na+]`, the MIC (in general, the least concentration at which growth counts as inhibited) came to 0.125 µg/mL with Pseudomonas aeruginosa [1], 1 µg/mL in the data set on Klebsiella pneumoniae [2] and 1 µg/mL in the data set with Acinetobacter baumannii. In addition, the MIC90 (commonly an inhibitory concentration at the 90% level, which refers to growth in some studies and to a panel of isolates in others) against Pseudomonas aeruginosa [3] stood at 1 µg/mL. For the same compound, the ED50 in the data set on Pseudomonas aeruginosa [4] came out at 25 mg/kg.
In the data set with Pseudomonas aeruginosa [1], `CC(C)(O)Cn1c(-c2cc(=O)c(O)c[nH]2)nn(S(=O)(=O)[N-]C(=O)N2C[C@H](NC(=O)/C(=N\OC(C)(C)C(=O)[O-])c3csc(N)n3)C2=O)c1=O.[Na+].[Na+]` showed an MIC of 0.25 µg/mL.
For `C[C@@H](O)[C@H]1C(=O)N2C(C(=O)O)=C(S[C@@H]3CN[C@H](C(=O)N(C)C)C3)[C@H](C)[C@H]12` [MEROPENEM], the MIC50 (commonly an inhibitory concentration at the 50% level, which refers to growth in some studies and to a panel of isolates in others) in the data set with Serratia marcescens was 0.06 µg/mL (≈ 0.156 µM); with Citrobacter freundii, 0.06 µg/mL (≈ 0.156 µM); in the data set on Klebsiella aerogenes, 0.06 µg/mL (≈ 0.156 µM); in the data set on Escherichia coli [7], 0.06 µg/mL (≈ 0.156 µM); in the data set on Klebsiella pneumoniae [8], 0.06 µg/mL (≈ 0.156 µM); in data set [9], over 64 µg/mL. In addition, the MIC50 against Acinetobacter sp. worked out at 1 µg/mL (≈ 2.61 µM); in the data set on Pseudomonas aeruginosa [10] it was 8 µg/mL (≈ 20.9 µM); against Escherichia coli [11], 0.06 µg/mL (≈ 0.156 µM); in the data set with Escherichia coli [12] it was 0.06 µg/mL (≈ 0.156 µM); in the data set on Klebsiella pneumoniae [13] it was 0.06 µg/mL (≈ 0.156 µM); against Klebsiella pneumoniae [14], 0.06 µg/mL (≈ 0.156 µM). Besides, the MIC50 against Pseudomonas aeruginosa [15] and against Pseudomonas aeruginosa [16] was 8 µg/mL (≈ 20.9 µM) throughout. Further, the MIC90 was over 64 µg/mL in the data set with Serratia marcescens; over 64 µg/mL with Pseudomonas aeruginosa [3]; 0.25 µg/mL (≈ 0.652 µM) against Citrobacter freundii; 0.25 µg/mL (≈ 0.652 µM) in the data set with Klebsiella aerogenes; 0.06 µg/mL (≈ 0.156 µM) against Escherichia coli [7]; 32 µg/mL (≈ 83.4 µM) in the data set on Klebsiella pneumoniae [8]. For the same compound, the MIC90 is over 64 µg/mL in [9]; 32 µg/mL (≈ 83.4 µM) in the data set on Acinetobacter sp.; over 64 µg/mL against Pseudomonas aeruginosa [10]; 0.06 µg/mL (≈ 0.156 µM) against Escherichia coli [11]; 0.06 µg/mL (≈ 0.156 µM) with Escherichia coli [12]; 32 µg/mL (≈ 83.4 µM) against Klebsiella pneumoniae [13]. Also, the values for the MIC90 in the data set with Klebsiella pneumoniae [14], with Pseudomonas aeruginosa [15] and against Pseudomonas aeruginosa [16] were 32 µg/mL (≈ 83.4 µM), over 64 µg/mL and over 64 µg/mL, respectively. The MIC against Pseudomonas aeruginosa [1] was 0.5 µg/mL (≈ 1.3 µM); against Klebsiella pneumoniae [2], under 1 µg/mL; in the data set on Acinetobacter baumannii, 0.25 µg/mL (≈ 0.652 µM). The values for the ED50 in the data set with Pseudomonas aeruginosa [5] and in the data set on Pseudomonas aeruginosa [4] were 1.3 mg/kg and 1.04 mg/kg, respectively. For the same compound, in data set [6], the degraded at 100 h, 1 µM worked out at 50%.
Take `C[C@H](O)Cn1c(-c2cc(=O)c(O)c[nH]2)nn(S(=O)(=O)[N-]C(=O)N2C[C@H](NC(=O)/C(=N\OC(C)(C)C(=O)[O-])c3csc(N)n3)C2=O)c1=O.[Na+].[Na+]`: the values for the MIC in the data set with Pseudomonas aeruginosa [1], in the data set with Klebsiella pneumoniae [2] and in the data set with Acinetobacter baumannii were 0.125 µg/mL, 0.25 µg/mL and 1 µg/mL, respectively. In the data set on Pseudomonas aeruginosa [3], this compound had an MIC90 of 1 µg/mL. Further, the ED50 in the data set with Pseudomonas aeruginosa [4] was found to be 15.7 mg/kg.
Regarding `Cc1cc(Cn2c(-c3cc(=O)c(O)c[nH]3)nn(S(=O)(=O)[N-]C(=O)N3C[C@H](NC(=O)/C(=N\OC(C)(C)C(=O)[O-])c4csc(N)n4)C3=O)c2=O)nn1C.[Na+].[Na+]`, inhibition of growth in the data set on Pseudomonas aeruginosa [1] (MIC) required 8 µg/mL.
As to `CC(C)(O/N=C(\C(=O)N[C@H]1CN(C(=O)[N-]S(=O)(=O)n2nc(-c3cc(=O)c(O)c[nH]3)n(C[C@@H]3CCCO3)c2=O)C1=O)c1csc(N)n1)C(=O)[O-].[Na+].[Na+]`, the MIC against Pseudomonas aeruginosa [1] turned out to be 0.5 µg/mL; with Klebsiella pneumoniae [2], 0.5 µg/mL; in the data set on Acinetobacter baumannii, 2 µg/mL. For the same compound, the figures for the ED50 in the data set with Pseudomonas aeruginosa [5] and in the data set on Pseudomonas aeruginosa [4] were 2.8 mg/kg and over 100 mg/kg, respectively.
Turning to `CC(C)(C)CCn1c(-c2cc(=O)c(O)c[nH]2)nn(S(=O)(=O)[N-]C(=O)N2C[C@H](NC(=O)/C(=N\OC(C)(C)C(=O)[O-])c3csc(N)n3)C2=O)c1=O.[Na+].[Na+]`, the lowest concentration to inhibit growth in the data set on Pseudomonas aeruginosa [1] (MIC) was 0.5 µg/mL.
For `CC(C)(O/N=C(\C(=O)N[C@H]1CN(C(=O)[N-]S(=O)(=O)n2nc(-c3cc(=O)c(O)c[nH]3)n(CCCO)c2=O)C1=O)c1csc(N)n1)C(=O)[O-].[Na+].[Na+]`, the MIC in the data set with Pseudomonas aeruginosa [1] was 0.25 µg/mL.
`C=CC1=C(C(=O)O)N2C(=O)[C@@H](NC(=O)/C(=N\OCC(=O)O)c3csc(N)n3)[C@H]2SC1` [CEFIXIME]: in data set [17], the fraction unbound was 0.35.
On to `C[C@@H](O)Cn1c(-c2cc(=O)c(O)c[nH]2)nn(S(=O)(=O)[N-]C(=O)N2C[C@H](NC(=O)/C(=N\OC(C)(C)C(=O)[O-])c3csc(N)n3)C2=O)c1=O.[Na+].[Na+]`, for which the minimal inhibitory concentration (MIC) was found to be 0.125 µg/mL against Pseudomonas aeruginosa [1], 0.5 µg/mL against Klebsiella pneumoniae [2] and 1 µg/mL in the data set on Acinetobacter baumannii. In the data set on Pseudomonas aeruginosa [3], this compound registered an MIC90 of 1 µg/mL. In addition, the ED50 in the data set on Pseudomonas aeruginosa [5] is under 1 mg/kg; in the data set on Pseudomonas aeruginosa [4], 32.7 mg/kg.

Source of the values: ChEMBL document CHEMBL2016521, “Preparation, gram-negative antibacterial activity, and hydrolytic stability of novel siderophore-conjugated monocarbam diols” (ACS Med Chem Lett, 2011).
